# Source: ChEMBL document CHEMBL2177098, “Synthesis and evaluation of novel ¹⁸F labeled 2-pyridinylbenzoxazole and 2-pyridinylbenzothiazole derivatives as ligands for positron emission tomography (PET) imaging of β-amyloid plaques” (J Med Chem, 2012)
# Tests used:
# [1] = tested on: Intestine; assay: Drug uptake in ICR mouse intestine assessed per organ at 370 kBq/100 ul, iv at 30 mins by gamma-counting analysis; format: ADME, organism-based; details: in vivo, 0.5 h
# Summary of the method: (§1)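 Male ICR mice (5 weeks, about 20 g) got 18F tracer in saline (370 KBq per 100 μL) via tail vein; n = 5 per time point, killed at 2, 10, 30, 60 min. Organs removed and γ-counted against diluted injectate; expressed as % injected dose per organ.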
# [2] = tested on: Intestine; assay: Drug uptake in ICR mouse intestine assessed per organ at 370 kBq/100 ul, iv at 10 mins by gamma-counting analysis; format: ADME, organism-based; details: in vivo; summary of the method: as §1
# [3] = tested on: Intestine; assay: Drug uptake in ICR mouse intestine assessed per organ at 370 kBq/100 ul, iv at 2 mins by gamma-counting analysis; format: ADME, organism-based; details: in vivo; summary of the method: as §1
# [4] = tested on: Stomach; assay: Drug uptake in ICR mouse stomach assessed per organ at 370 kBq/100 ul, iv at 60 mins by gamma-counting analysis; format: ADME, organism-based; details: in vivo, 1 h
# Summary of the method: (§2)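 Normal male ICR mice (5 weeks, about 20 g) received the ¹⁸F tracer in saline (370 KBq per 100 μL) by tail-vein injection. Groups of n = 5 were killed at 2, 10, 30 and 60 min. Organs were removed, weighed and γ-counted against diluted aliquots of the injectate, giving % dose per gram. Stomach and intestine were expressed per organ. The brain ratio is 2 min/60 min uptake. Values are mean ± SD.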
# [5] = tested on: Stomach; assay: Drug uptake in ICR mouse stomach assessed per organ at 370 kBq/100 ul, iv at 30 mins by gamma-counting analysis; format: ADME, organism-based; details: in vivo, 0.5 h; summary of the method: as §1
# [6] = tested on: Stomach; assay: Drug uptake in ICR mouse stomach assessed per organ at 370 kBq/100 ul, iv at 10 mins by gamma-counting analysis; format: ADME, organism-based; details: in vivo; summary of the method: as §1
# [7] = tested on: Stomach; assay: Drug uptake in ICR mouse stomach assessed per organ at 370 kBq/100 ul, iv at 2 mins by gamma-counting analysis; format: ADME, organism-based; details: in vivo; summary of the method: as §1
# [8] = tested on: Kidney; assay: Drug uptake in ICR mouse kidney at 370 kBq/100 ul, iv at 60 mins by gamma-counting analysis; format: ADME, organism-based; details: in vivo, 1 h
# Summary of the method: (§3)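 Male ICR mice (5 weeks, about 20 g) got 18F tracer in saline (370 KBq per 100 μL) via tail vein; n = 5 per time point, killed at 2, 10, 30, 60 min. Organs weighed and γ-counted; percent dose per gram wet tissue from comparison with diluted injectate aliquots.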
# [9] = tested on: Kidney; assay: Drug uptake in ICR mouse kidney at 370 kBq/100 ul, iv at 30 mins by gamma-counting analysis; format: ADME, organism-based; details: in vivo, 0.5 h; summary of the method: as §3
# [10] = tested on: Kidney; assay: Drug uptake in ICR mouse kidney at 370 kBq/100 ul, iv at 10 mins by gamma-counting analysis; format: ADME, organism-based; details: in vivo; summary of the method: as §3
# [11] = tested on: Lung; assay: Drug uptake in ICR mouse lung at 370 kBq/100 ul, iv at 60 mins by gamma-counting analysis; format: ADME, organism-based; details: in vivo, 1 h; summary of the method: as §3
# [12] = tested on: Kidney; assay: Drug uptake in ICR mouse kidney at 370 kBq/100 ul, iv at 2 mins by gamma-counting analysis; format: ADME, organism-based; details: in vivo; summary of the method: as §3
# [13] = tested on: Lung; assay: Drug uptake in ICR mouse lung at 370 kBq/100 ul, iv at 30 mins by gamma-counting analysis; format: ADME, organism-based; details: in vivo, 0.5 h; summary of the method: as §3
# [14] = tested on: Lung; assay: Drug uptake in ICR mouse lung at 370 kBq/100 ul, iv at 10 mins by gamma-counting analysis; format: ADME, organism-based; details: in vivo; summary of the method: as §3
# [15] = tested on: Lung; assay: Drug uptake in ICR mouse lung at 370 kBq/100 ul, iv at 2 mins by gamma-counting analysis; format: ADME, organism-based; details: in vivo; summary of the method: as §3
# [16] = tested on: Spleen; assay: Drug uptake in ICR mouse spleen at 370 kBq/100 ul, iv at 60 mins by gamma-counting analysis; format: ADME, organism-based; details: in vivo, 1 h; summary of the method: as §3
# [17] = tested on: Spleen; assay: Drug uptake in ICR mouse spleen at 370 kBq/100 ul, iv at 10 mins by gamma-counting analysis; format: ADME, organism-based; details: in vivo; summary of the method: as §3
# [18] = tested on: Spleen; assay: Drug uptake in ICR mouse spleen at 370 kBq/100 ul, iv at 30 mins by gamma-counting analysis; format: ADME, organism-based; details: in vivo, 0.5 h; summary of the method: as §3
# [19] = tested on: Spleen; assay: Drug uptake in ICR mouse spleen at 370 kBq/100 ul, iv at 2 mins by gamma-counting analysis; format: ADME, organism-based; details: in vivo; summary of the method: as §3
# [20] = tested on: Liver; assay: Drug uptake in ICR mouse liver at 370 kBq/100 ul, iv at 60 mins by gamma-counting analysis; format: ADME, organism-based; details: in vivo, 1 h; summary of the method: as §3
# [21] = tested on: Liver; assay: Drug uptake in ICR mouse liver at 370 kBq/100 ul, iv at 30 mins by gamma-counting analysis; format: ADME, organism-based; details: in vivo, 0.5 h; summary of the method: as §3
# [22] = tested on: Liver; assay: Drug uptake in ICR mouse liver at 370 kBq/100 ul, iv at 2 mins by gamma-counting analysis; format: ADME, organism-based; details: in vivo; summary of the method: as §3
# [23] = tested on: Liver; assay: Drug uptake in ICR mouse liver at 370 kBq/100 ul, iv at 10 mins by gamma-counting analysis; format: ADME, organism-based; details: in vivo; summary of the method: as §3
# [24] = tested on: Heart; assay: Drug uptake in ICR mouse heart at 370 kBq/100 ul, iv at 60 mins by gamma-counting analysis; format: ADME, organism-based; details: in vivo, 1 h; summary of the method: as §3
# [25] = tested on: Heart; assay: Drug uptake in ICR mouse heart at 370 kBq/100 ul, iv at 30 mins by gamma-counting analysis; format: ADME, organism-based; details: in vivo, 0.5 h; summary of the method: as §3
# [26] = tested on: Heart; assay: Drug uptake in ICR mouse heart at 370 kBq/100 ul, iv at 10 mins by gamma-counting analysis; format: ADME, organism-based; details: in vivo; summary of the method: as §3
# [27] = tested on: Brain; assay: Drug uptake in ICR mouse brain at 370 kBq/100 ul, iv at 60 mins by gamma-counting analysis; format: ADME, organism-based; details: in vivo, 1 h; summary of the method: as §3
# [28] = tested on: Heart; assay: Drug uptake in ICR mouse heart at 370 kBq/100 ul, iv at 2 mins by gamma-counting analysis; format: ADME, organism-based; details: in vivo; summary of the method: as §3
# [29] = tested on: Brain; assay: Drug uptake in ICR mouse brain at 370 kBq/100 ul, iv at 30 mins by gamma-counting analysis; format: ADME, organism-based; details: in vivo, 0.5 h; summary of the method: as §3
# [30] = tested on: Brain; assay: Drug uptake in ICR mouse brain at 370 kBq/100 ul, iv at 10 mins by gamma-counting analysis; format: ADME, organism-based; details: in vivo; summary of the method: as §3
# [31] = tested on: Brain; assay: Drug uptake in ICR mouse brain at 370 kBq/100 ul, iv at 2 mins by gamma-counting analysis; format: ADME, organism-based; details: in vivo; summary of the method: as §3
# [32] = tested on: Blood; assay: Drug uptake in ICR mouse blood at 370 kBq/100 ul, iv at 30 mins by gamma-counting analysis; format: ADME, organism-based; details: in vivo, 0.5 h; summary of the method: as §3
# [33] = tested on: Blood; assay: Drug uptake in ICR mouse blood at 370 kBq/100 ul, iv at 60 mins by gamma-counting analysis; format: ADME, organism-based; details: in vivo, 1 h; summary of the method: as §3
# [34] = tested on: Blood; assay: Drug uptake in ICR mouse blood at 370 kBq/100 ul, iv at 10 mins by gamma-counting analysis; format: ADME, organism-based; details: in vivo; summary of the method: as §3
# [35] = tested on: Blood; assay: Drug uptake in ICR mouse blood at 370 kBq/100 ul, iv at 2 mins by gamma-counting analysis; format: ADME, organism-based; details: in vivo; summary of the method: as §3
# [36] = Displacement of [125I]-IMPY from amyloid beta (1 to 42) fibrils after 2 hrs by gamma-counting analysis
# Summary of the method: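 Competition binding with aggregated Aβ1-42 fibrils and [125I]IMPY (60000−100000 cpm/100 μL) in 0.05% BSA (1 mL total); inhibitors 10⁻⁴−10^−8.5 M in ethanol. Incubated 37 °C for 2 h, then GF/B vacuum filtration with PBS (0.02 M, pH 7.4) washes and γ counting. Three repeats; IC50 converted to Ki by Cheng−Prusoff.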
# [37] = tested on: Brain; assay: Drug uptake in wild type C57BL6 mouse brain at 370 KBq/100 ul after 1 hr by autoradiographic analysis; format: ADME, tissue-based; details: in vitro
# Summary of the method: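 Paraffin brain sections from 12-month-old male control C57BL6 mice were deparaffinized through xylene and graded ethanol, then held in PBS (0.2 M, pH 7.4) for 30 min. They were incubated with the ¹⁸F tracer (370 KBq per 100 μL) for 1 h at room temperature. Sections were washed in 40% EtOH, rinsed with water for 1 min, dried, and exposed to a phosphor plate for 2 h. The same sections were then stained with thioflavin S.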
# [38] = n-Octanol-PBS buffer partition coefficient, log D of the compound at 1.5 MBq after 3 mins at pH 7.4; format: physicochemical
# Summary of the method: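 The tracer was partitioned between n-octanol and PBS by vortexing for 3 min at room temperature, then centrifuged for 5 min at 3000 rpm. Samples of the octanol (50 μL) and aqueous (500 μL) layers were counted. log D is the log of the octanol/PBS counts-per-gram ratio. The octanol layer was repartitioned until values were consistent. Measured in triplicate and repeated three times.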
# [39] = tested on: Brain; assay: Ratio of drug uptake in brain at 2 mins to drug uptake in brain at 60 mins in ICR mouse at 370 KBq/100 ul, iv; format: ADME, organism-based; details: in vivo; summary of the method: as §2
# [40] = tested on: Bone; assay: Drug uptake in ICR mouse bone at 370 kBq/100 ul, iv at 60 mins by gamma-counting analysis; format: ADME, organism-based, Bone element; details: in vivo, 1 h; summary of the method: as §3
# [41] = tested on: Bone; assay: Drug uptake in ICR mouse bone at 370 kBq/100 ul, iv at 30 mins by gamma-counting analysis; format: ADME, organism-based, Bone element; details: in vivo, 0.5 h; summary of the method: as §3
# [42] = tested on: Bone; assay: Drug uptake in ICR mouse bone at 370 kBq/100 ul, iv at 2 mins by gamma-counting analysis; format: ADME, organism-based, Bone element; details: in vivo; summary of the method: as §3
# [43] = tested on: Bone; assay: Drug uptake in ICR mouse bone at 370 kBq/100 ul, iv at 10 mins by gamma-counting analysis; format: ADME, organism-based, Bone element; details: in vivo; summary of the method: as §3
# [44] = tested on: Intestine; assay: Drug uptake in ICR mouse intestine assessed per organ at 370 kBq/100 ul, iv at 60 mins by gamma-counting analysis; format: ADME, organism-based; details: in vivo, 1 h; summary of the method: as §1
smiles,measurement,setting,value
CN(C)c1ccc(-c2nc3cc(OCCOCCOCC[18F])ccc3o2)cn1,Drug uptake,[1],28.15 %ID
same,Drug uptake,[2],14.45 %ID
same,Drug uptake,[3],8.13 %ID
same,Drug uptake,[4],6.45 %ID
same,Drug uptake,[5],9.26 %ID
same,Drug uptake,[6],5.1 %ID
same,Drug uptake,[7],2.66 %ID
same,Drug uptake,[8],3.21 % ID/g
same,Drug uptake,[9],4.2 % ID/g
same,Drug uptake,[10],5.14 % ID/g
same,Drug uptake,[11],1.87 % ID/g
same,Drug uptake,[12],8.27 % ID/g
same,Drug uptake,[13],2.64 % ID/g
same,Drug uptake,[14],2.34 % ID/g
same,Drug uptake,[15],3.03 % ID/g
same,Drug uptake,[16],2.34 % ID/g
same,Drug uptake,[17],2.69 % ID/g
same,Drug uptake,[18],2.41 % ID/g
same,Drug uptake,[19],3 % ID/g
same,Drug uptake,[20],3.46 % ID/g
same,Drug uptake,[21],7.24 % ID/g
same,Drug uptake,[22],13.25 % ID/g
same,Drug uptake,[23],5.41 % ID/g
same,Drug uptake,[24],2.73 % ID/g
same,Drug uptake,[25],2.97 % ID/g
same,Drug uptake,[26],3.51 % ID/g
same,Drug uptake,[27],1.82 % ID/g
same,Drug uptake,[28],5.24 % ID/g
same,Drug uptake,[29],1.85 % ID/g
same,Drug uptake,[30],1.97 % ID/g
same,Drug uptake,[31],3.79 % ID/g
same,Drug uptake,[32],2.74 % ID/g
same,Drug uptake,[33],2.87 % ID/g
same,Drug uptake,[34],3.05 % ID/g
same,Drug uptake,[35],5.47 % ID/g
same,Ki,[36],9.9 nM
same,Drug uptake,[37],Not Active
same,logD at 0.05 h,[38],3.26
same,Ratio,[39],2.08
same,Drug uptake,[40],6.39 % ID/g
same,Drug uptake,[41],4.71 % ID/g
same,Drug uptake,[42],1.79 % ID/g
same,Drug uptake,[43],2.7 % ID/g
same,Drug uptake,[44],28.54 %ID
